Test results published in ChEMBL document CHEMBL2380219, “Physalin A induces apoptotic cell death and protective autophagy in HT1080 human fibrosarcoma cells” (J Nat Prod, 2013).
The source made the active and inactive calls. No cut-off for these calls is given here.

Assays:
HT-1080 [1] = assay: Induction of apoptosis in human HT1080 cells expressing beclin 1 siRNA assessed as increase in FAS protein expression at 10 uM after 24 hrs by Western blotting analysis relative to control; format: functional, cell-based
Method in brief: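 Beclin 1 or nonspecific siRNA transfected into HT1080 cells (5 × 10^5 seeded a day earlier; transfection mixture for 7 h at 37 °C, then normal medium, 24 h before harvest). Cells then got 10 μM for 24 h. Adherent plus floating cells lysed in Hepes pH 7.4/Triton buffer at 4 °C for 60 min. Equal protein on 12% SDS-PAGE, nitrocellulose, ECL. Bands normalized to β-actin, n = 3.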

HT-1080 [2] = assay: Induction of apoptosis in human HT1080 cells expressing beclin 1 siRNA assessed as increase in apoptotic ratio at 10 uM after 24 hrs by propidium iodide staining-based FACS flow cytometric analysis relative to control; format: functional, cell-based
Method in brief: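 HT1080 cells transfected with beclin 1 or nonspecific siRNA (7 h at 37 °C, then 24 h in growth medium), then exposed to 10 μM for 24 h. Cells fixed in 70% ethanol at 4 °C for 18 h, washed, stained with PI 50 μg/mL plus RNase A 1 mg/mL. Apoptotic (sub-G1) fraction read by flow cytometry.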

HT-1080 [3] = assay: Induction of apoptosis in human HT1080 cells assessed as increase in procaspase-8 cleavage at 10 uM pretreated with 3MA for 1 hr prior to compound addition measured after 24 hrs by Western blotting analysis; format: functional, cell-based
Method in brief: (§1)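 HT1080 cells pretreated 1 h with 1 mM 3MA or 1 nM rapamycin, then co-incubated with 10 μM for 24 h. Adherent and floating cells lysed in Hepes pH 7.4/Triton buffer. 12% SDS-PAGE, nitrocellulose, antibodies against Fas, FADD, caspase-8, caspase-3, PARP and ICAD, ECL detection. Densities normalized to β-actin; n = 3.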

HT-1080 [4] = assay: Induction of apoptosis in human HT1080 cells assessed as upregulation of FADD protein expression at 10 uM pretreated with rapamycin for 1 hr prior to compound addition measured after 24 hrs by Western blotting analysis; format: functional, cell-based; method in brief: as §1
HT-1080 [5] = assay: Induction of autophagy in human HT1080 cells assessed as upregulation of beclin 1 at 10 uM pretreated with 3MA for 1 hr prior to compound addition measured after 24 hrs by Western blotting analysis; format: functional, cell-based
Method in brief: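 HT1080 cells pretreated 1 h with 1 mM 3MA or 1 nM rapamycin, then 10 μM added for 24 h. Adherent and floating cells lysed in Hepes pH 7.4/Triton buffer. Equal protein on 12% SDS-PAGE and nitrocellulose, probed for beclin 1 and LC3, ECL detection. Normalized to β-actin, n = 3.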

HT-1080 [6] = assay: Induction of autophagy in human HT1080 cells assessed as autophagic vacuole formation at 10 uM pretreated with rapamycin for 1 hr prior to compound addition measured after 24 hrs by MDC staining-based FACS flow cytometric analysis; format: functional, cell-based
Method in brief: (§2)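 HT1080 cells seeded at 3 × 10^5 per flask and grown 24 h. Pretreated 1 h with 1 mM 3MA or 1 nM rapamycin, then 10 μM for 24 h. Collected cells stained with 0.05 mM MDC at 37 °C for 1 h. MDC-positive ratio measured by flow cytometry, n = 3, mean ± SD.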

HT-1080 [7] = assay: Induction of autophagy in human HT1080 cells assessed as autophagic vacuole formation at 10 uM pretreated with 3MA for 1 hr prior to compound addition measured after 24 hrs by MDC staining-based FACS flow cytometric analysis; format: functional, cell-based; method in brief: as §2
HT-1080 [8] = assay: Induction of autophagy in human HT1080 cells assessed as upregulation of beclin 1 at 10 uM by Western blotting analysis; format: functional, cell-based; conditions: TDE = time-dependent effect
Method in brief: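 HT1080 cells exposed to 10 μM for 6, 12, 18 and 24 h, then lysed in Hepes pH 7.4/Triton buffer at 4 °C for 60 min. Equal protein run on 12% SDS-PAGE, blotted to nitrocellulose, probed for beclin 1 and LC3, ECL detection. Densities taken relative to β-actin, n = 3.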

HT-1080 [9] = assay: Induction of apoptosis in human HT1080 cells assessed as PARP cleavage at 10 uM after 6 to 24 hrs by Western blotting analysis; format: functional, cell-based
Method in brief: (§3)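 HT1080 cells treated with 10 μM for 6, 12, 18 and 24 h. Adherent and floating cells lysed 60 min at 4 °C in Hepes pH 7.4/1% Triton X-100 buffer with phosphatase and protease inhibitors. Equal protein run on 12% SDS-PAGE, transferred to nitrocellulose, probed with specific antibodies, HRP/ECL detection. Band density normalized to β-actin; n = 3.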

HT-1080 [10] = assay: Induction of apoptosis in human HT1080 cells assessed as increase in FAS protein expression at 10 uM after 6 to 24 hrs by Western blotting analysis; format: functional, cell-based; method in brief: as §3
HT-1080 [11] = assay: Cytotoxicity against human HT1080 cells assessed as growth inhibition at 10 uM pretreated with z-DEVD-FMK for 1 hr prior to compound addition measured after 24 hrs by MTT assay; format: functional, cell-based
Method in brief: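 HT1080 seeded 0.8 × 10^4 cells/well. MTT 2 h at 37 °C, formazan in DMSO, A492 read. Inhibition % calculated against untreated and blank wells.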

HT-1080 [12] = assay: Induction of apoptosis in human HT1080 cells assessed as accumulation in subG1 phase at 10 uM after 24 hrs by propidium iodide staining-based FACS flow cytometric analysis (reference value: 0.32%); format: functional
HT-1080 [13] = assay: Induction of apoptosis in human HT1080 cells assessed as appearance of granular apoptotic bodies at 10 uM after 24 hrs by acridine orange staining-based fluorescence microscopic analysis; format: functional, cell-based
Method in brief: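 HT1080 cells, 2 × 10^4/well, cultured 24 h, then exposed to 10 μM for 24 h. Stained with acridine orange 20 μg/mL for 15 min in the dark and examined by fluorescence microscopy at 200×.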

HT-1080 [14] = assay: Cytotoxicity against human HT1080 cells assessed as growth inhibition after 12 to 72 hrs by MTT assay; format: functional, cell-based
PBMC = assay: Cytotoxicity against human PBMC at 10 to 80 uM after 24 to 48 hrs by MTT assay; format: cell-based
Method in brief: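 PBMC from fresh blood of three healthy male donors. Blood diluted 1:3 in PBS, layered on Ficoll-Hypaque (1.077 g/mL), spun 900g 30 min. Band washed 400g 10 min, cells resuspended in complete RPMI-1640 in 96-well plates. Treated with 0, 10, 20, 40 or 80 μM for 24 and 48 h, then MTT. Means ± SD of three independent experiments.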

A549 = assay: Cytotoxicity against human A549 cells assessed as growth inhibition after 24 hrs by MTT assay; format: functional, cell-based
Method in brief: (§4)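 Seeded 0.8 × 10^4 cells/well, cultured 24 h, then exposed to 0, 10, 20, 40 or 80 μM for 24 h (DMSO <0.05%) in RPMI 1640 or MEM with 10% FBS. Adherent lines rinsed with PBS, given MTT 2 h at 37 °C. Suspension lines (U937, HL60) given MTT 2 h, then centrifuged. Formazan dissolved in DMSO, A492 read. Inhibition % = (control − sample)/(control − blank) × 100.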

A375-S2 = assay: Cytotoxicity against human A375-S2 cells assessed as growth inhibition after 24 hrs by MTT assay; format: functional, cell-based; method in brief: as §4
HepG2 = assay: Cytotoxicity against human HepG2 cells assessed as growth inhibition after 24 hrs by MTT assay; format: functional, cell-based; method in brief: as §4

C=C1C(=O)O[C@@H]2C[C@@]1(C)[C@@H]1C(=O)[C@]3(O)O[C@]14[C@@]2(C)OC(=O)[C@@]4(O)CC[C@H]1[C@H]3[C@H](O)C=C2CC=CC(=O)[C@@]21C [PHYSALIN A]
Activity (HT-1080 [1]): Active | Activity (HT-1080 [2]): Active | Activity (HT-1080 [3]): Active | Activity (HT-1080 [4]): inactive | Activity (HT-1080 [5]): inactive | Activity (HT-1080 [6]): Active | Activity (HT-1080 [7]): inactive | Activity (HT-1080 [8]): tde | Activity (HT-1080 [9]): Active | Activity (HT-1080 [10]): Active | growth inhibition (GI) (HT-1080 [11]): Active | Activity (HT-1080 [12]): 27.79% | Activity (HT-1080 [13]): Active | growth inhibition (GI) (HT-1080 [14]): Dose-dependent effect | Activity (PBMC): Non-toxic | growth inhibition (GI) (A549): Dose-dependent effect | growth inhibition (GI) (A375-S2): Dose-dependent effect | growth inhibition (GI) (HepG2): Dose-dependent effect
